Experimental data gathered from unrelated publications.
Compare with care: the assays were run in different laboratories.

| Compound | cell line | observed | action | method | time | notes | IC50 |
| --- | --- | --- | --- | --- | --- | --- | --- |
| COc1ccc(Nc2ncnc3c2ncn3Cc2ccc(C(=O)Nc3ccccc3N)cc2)cc1 | HEL | cell growth or viability |  | MTT | 72 h |  | 16.8 µM |
| CN1CCN(c2ccc(Nc3c4ccccc4nc4ccccc34)cc2)CC1 | SNU-449 | cell growth or viability |  | imaging | 72 h |  | 4.68 µM |
| COc1ccc(Nc2ncnc3c2ncn3Cc2ccc(C(=O)NO)cc2)cc1 | NB-4 | cell growth or viability |  | MTT | 72 h |  | 0.87 µM |
| COc1cc([C@@H]2c3cc4c(cc3[C@@H](O[C@@H]3O[C@@H]5CO[C@@H](C)O[C@H]5[C@H](O)[C@H]3O)[C@H]3COC(=O)[C@H]23)OCO4)cc(OC)c1O | HEL 299 | cell growth or viability |  | MTS | 72 h |  | > 10 µM |
| Nc1ccccc1NC(=O)c1ccc(Cn2cnc3c(Nc4ccc(Br)cc4F)ncnc32)cc1 | HEL | cell growth or viability |  | MTT | 72 h |  | 17 µM |
| CCC(=CCc1c(O)cc2c(c1O)C(=O)C[C@@H](c1ccc(O)cc1)O2)CC | HeLa | cell growth or viability |  | MTT | 48 h |  | 22.8 µM |
| Cc1cc(NS(=O)(=O)c2ccc(NC(=O)/C(C#N)=C/c3cccnc3)cc2)no1 | HSF | cell growth or viability |  | MTT | 48 h |  | > 200 µM |
| O=C(CSc1nc2ccccc2s1)N/N=C/c1ccc(OCC(=O)Nc2cccc(Br)c2)cc1 | HEL 299 | cell growth or viability |  | MTS | 72 h |  | > 100 µM |
| O=c1[nH]cc(F)c(=O)[nH]1 | HSF | cell growth or viability |  | MTT | 48 h |  | 76.9 µM |
| Cc1cc2c(C(=O)O)cccc2n1-c1nc2c(c(NCc3ccccc3)n1)CCCN2 | KMS-11 | cell growth or viability |  |  | 72 h |  | 0.9 µM |
| C(=N\Nc1cc(N/N=C/c2ccc3ccccc3n2)nc(-c2ccccc2)n1)/c1ccc2ccccc2n1 | BGC-823 | cell growth or viability |  | MTT | 48 h |  | 9.12 µM |
| O=C(NO)c1ccc(Cn2cnc3c(Nc4cccc([N+](=O)[O-])c4)ncnc32)cc1 | NB-4 | cell growth or viability |  | MTT | 72 h |  | 0.58 µM |
| COc1cc(Cn2nc(-c3ccc(CO)o3)c3ccccc32)ccn1 | CC-LP-1 | cell growth or viability |  | ATP luminescence |  |  | > 46 µM |
| Nc1ccccc1NC(=O)c1ccc(Cn2cnc3c(Nc4ccc(Cl)cc4)ncnc32)cc1 | HEL | cell growth or viability |  | MTT | 72 h |  | 13 µM |
| CONC(=O)c1cccc2c1cc(C)n2-c1nc2c(c(NCc3ccccc3)n1)CCCN2 | KMS-11 | cell growth or viability |  |  | 72 h |  | 2.1 µM |
| NCc1ccc(-c2nn(Cc3ccncc3)c3ccccc23)o1 | CC-LP-1 | cell growth or viability |  | ATP luminescence |  |  | > 46 µM |
| C=CC(=O)N1CCC[C@@H](n2nc(-c3ccc(Oc4ccccc4)cc3)c3c(N)ncnc32)C1 | SU-DHL-6 | cell growth or viability |  | resazurin | 72 h |  | > 0.5 µM |
| O=C(NO)c1ccc(Cn2cnc3c(Nc4ccc(Br)cc4F)ncnc32)cc1 | HEL | cell growth or viability |  | MTT | 72 h |  | 2.46 µM |

| Compound | cell line | observed | action | method | time | notes | IC50 |
| --- | --- | --- | --- | --- | --- | --- | --- |
| COc1ncccc1Cn1nc(-c2ccc(CO)o2)c2ccccc21 | CC-LP-1 | cell growth or viability |  | ATP luminescence |  |  | > 46 µM |
| O=C(NO)c1ccc(Cn2cnc3c(Nc4ccc(F)c(Cl)c4)ncnc32)cc1 | NB-4 | cell growth or viability |  | MTT | 72 h |  | 2.34 µM |
| OCc1ccc(-c2nn(Cc3ccccn3)c3cccnc23)o1 | CC-LP-1 | cell growth or viability |  | ATP luminescence |  |  | > 46 µM |
| C#Cc1cccc(Nc2ncnc3cc(OCCOC)c(OCCOC)cc23)c1 | BGC-823 | cell growth or viability |  | MTT | 48 h |  | > 20 µM |
| O=C(CSc1nc2ccccc2s1)N/N=C/c1ccc(OCC(=O)Nc2cccc([N+](=O)[O-])c2)cc1 | HEL 299 | cell growth or viability |  | MTS | 72 h |  | > 100 µM |
| OCc1ccc(-c2nn(Cc3ccncc3)c3cccnc23)o1 | CC-LP-1 | cell growth or viability |  | ATP luminescence |  |  | > 46 µM |
| CN1C(=O)C(=O)c2cc3c(c4c2c1cc1ccccc14)OCO3 | H69AR | cell growth or viability |  | MTT | 75 h |  | 44.6 µM |
| OCc1ccc(-c2nn(Cc3ccccn3)c3ccccc23)o1 | CC-LP-1 | cell growth or viability |  | ATP luminescence |  |  | > 46 µM |
| Cc1ccc(S(=O)(=O)NC(=O)c2cc3ccccc3n2Cc2ccc(C3CC3)c3ccccc23)cc1 | mouse BMDM | IL-1β release | inhibitor | ELISA |  | LPS-stimulated | 2.61 µM |
| COc1cccc(Cn2nc(-c3ccc(CO)o3)c3ccccc32)c1 | CC-LP-1 | cell growth or viability |  | ATP luminescence |  |  | > 46 µM |
| CN(C)c1cccc2c(S(=O)(=O)NCCCCN=C=S)cccc12 | HDFa | cell growth or viability |  | MTT | 24 h |  | 28.4 µM |
| Cc1cc(NS(=O)(=O)c2ccc(NC(=O)/C(C#N)=C/c3ccncc3)cc2)no1 | HSF | cell growth or viability |  | MTT | 48 h |  | > 200 µM |
| CNC(=O)c1cc(Oc2ccc(NC(=O)Nc3ccc(Cl)c(C(F)(F)F)c3)cc2)ccn1 | SNU-449 | cell growth or viability |  | imaging | 72 h |  | 6.37 µM |
| C(=N\Nc1cc(N/N=C/c2cccc3cccnc23)ncn1)/c1cccc2cccnc12 | BGC-823 | cell growth or viability |  | MTT | 48 h |  | 26.8 µM |
| O=C(NO)c1ccc(Cn2cnc3c(Nc4ccc(Cl)cc4)ncnc32)cc1 | NB-4 | cell growth or viability |  | MTT | 72 h |  | 0.41 µM |
| OCc1ccc(-c2nn(Cc3ccncc3)c3ccccc23)o1 | CC-LP-1 | cell growth or viability |  | ATP luminescence |  |  | > 46 µM |
| COc1cccc2c1C(=O)c1c(O)c3c(c(O)c1C2=O)C[C@@](O)(C(=O)CO)C[C@@H]3O[C@H]1C[C@H](N)[C@H](O)[C@H](C)O1 | BGC-823 | cell growth or viability |  |  | 96 h |  | 0.0818 µM |
